According to ChEMBL document CHEMBL4196066, “Design and synthesis of furyl/thineyl pyrroloquinolones based on natural alkaloid perlolyrine, lead to the discovery of potent and selective PDE5 inhibitors” (Eur J Med Chem, 2018):

Experiments:
[1] = target: cGMP-specific 3',5'-cyclic phosphodiesterase (Homo sapiens, UniProt O76074); assay: Inhibition of N-terminal GST-tagged full length recombinant human PDE5A1 catalytic domain expressed in Baculovirus infected Sf9 insect cells using FAM-cGMP as substrate after 1 hr by fluorescence polarization assay
Homo sapiens [2] = organism: Homo sapiens; assay: Selectivity ratio of IC50 for N-terminal GST-tagged full length recombinant human PDE1A to IC50 for N-terminal GST-tagged full length recombinant human PDE5A1 catalytic domain
Homo sapiens [3] = organism: Homo sapiens; assay: Selectivity ratio of IC50 for N-terminal FLAG-tagged human PDE2A1 (2 to 941 residues) to IC50 for N-terminal GST-tagged full length recombinant human PDE5A1 catalytic domain
Homo sapiens [4] = organism: Homo sapiens; assay: Selectivity ratio of IC50 for N-terminal GST-tagged recombinant human PDE3B (592 end residues) to IC50 for N-terminal GST-tagged full length recombinant human PDE5A1 catalytic domain
Homo sapiens [5] = organism: Homo sapiens; assay: Selectivity ratio of IC50 for N-terminal GST-tagged full length recombinant human PDE4A1A to IC50 for N-terminal GST-tagged full length recombinant human PDE5A1 catalytic domain
Homo sapiens [6] = organism: Homo sapiens; assay: Selectivity ratio of IC50 for N-terminal GST-tagged full length recombinant human PDE6C to IC50 for N-terminal GST-tagged full length recombinant human PDE5A1 catalytic domain
Homo sapiens [7] = organism: Homo sapiens; assay: Selectivity ratio of IC50 for N-terminal GST-tagged full length recombinant human PDE11A to IC50 for N-terminal GST-tagged full length recombinant human PDE5A1 catalytic domain
[8] = Half life in Wistar rat at 2 mg/kg, iv; assay type: ADME, organism-based; conditions: in vivo
[9] = Half life in Wistar rat at 15 mg/kg, po; assay type: ADME, organism-based; conditions: in vivo
[10] = Cmax in Wistar rat at 2 mg/kg, iv; assay type: ADME, organism-based; set-up: dose 2 mg/kg, route intravenous; conditions: in vivo
[11] = Cmax in Wistar rat at 15 mg/kg, po; assay type: ADME, organism-based; set-up: dose 15 mg/kg, route oral; conditions: in vivo
[12] = Tmax in Wistar rat at 2 mg/kg, iv; assay type: ADME, organism-based; conditions: in vivo
[13] = Tmax in Wistar rat at 15 mg/kg, po; assay type: ADME, organism-based; conditions: in vivo
[14] = AUC (0 to 24 hrs) in Wistar rat at 2 mg/kg, iv; assay type: ADME, organism-based; set-up: time < 24 hr, dose 2 mg/kg, route intravenous; conditions: in vivo
[15] = AUC (0 to 24 hrs) in Wistar rat at 15 mg/kg, po; assay type: ADME, organism-based; set-up: time < 24 hr, dose 15 mg/kg, route oral; conditions: in vivo
Procedure, shortened: (§1)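 Male Wistar rats (228−249 g) fasted 12 h, dosed orally in 0.5% methylcellulose. Blood drawn at 0, 0.5, 1, 1.5, 2, 4, 6, 12 and 24 h; plasma separated by centrifugation at 4 °C, stored at −80 °C, drug measured by LC–MS/MS, and PK parameters computed from the concentration–time data.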

[16] = AUC (0 to infinity) in Wistar rat at 2 mg/kg, iv; assay type: ADME, organism-based; set-up: dose 2 mg/kg, route intravenous, time infinity; conditions: in vivo
Rattus norvegicus [17] = assay: (§2) AUC (0 to infinity) in Wistar rat at 15 mg/kg, po; assay type: ADME, organism-based; set-up: dose 15 mg/kg, route oral, time infinity; conditions: in vivo; procedure, shortened: as §1
[18] = MRT in Wistar rat at 2 mg/kg, iv; assay type: ADME, organism-based; conditions: in vivo
[19] = MRT in Wistar rat at 15 mg/kg, po; assay type: ADME, organism-based; conditions: in vivo
[20] = Clearance in Wistar rat at 2 mg/kg, iv; assay type: ADME, organism-based; conditions: in vivo
[21] = Volume of distribution at steady state in Wistar rat at 2 mg/kg, iv; assay type: ADME, organism-based; conditions: in vivo, read-out: Vdss
Rattus norvegicus [22] = assay: Volume of distribution at steady state in Wistar rat at 15 mg/kg, po; assay type: ADME, organism-based; conditions: in vivo
[23] = Oral bioavailability in Wistar rat at 15 mg/kg; assay type: ADME, organism-based; conditions: in vivo
Thoracic aorta = assay: Vasorelaxant activity in norepinephrine-pretreated New Zealand rabbit thoracic aorta assessed as increase in aortic relaxation at 1 uM measured after 15 mins relative to control; assay type: functional, Oryctolagus cuniculus; set-up: scale not given: the % may be the effect or the level left
Procedure, shortened: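 Thoracic aortic rings from New Zealand white rabbits were held in Krebs buffer at 2 g resting tension (0%) and equilibrated 2 h. Rings were contracted to maximum with 1 µM norepinephrine (100%). Compounds were added cumulatively at 15 min intervals, with tension recorded 15 min after each dose. Relaxation % = (max − recorded)/(max − 2 g) × 100; n = 1–2 rings.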

Oryctolagus cuniculus = assay: Vasorelaxant activity in iv dosed New Zealand rabbit assessed as induction of ICP change in response to electrically pelvic nerve stimulation administered as bolus dose; assay type: functional
[24] = target: Cone cGMP-specific 3',5'-cyclic phosphodiesterase subunit alpha' (Homo sapiens, UniProt P51160); assay: Inhibition of N-terminal GST-tagged full length recombinant human PDE6C expressed in Baculovirus infected Sf9 insect cells using […] as substrate after 1 hr by fluorescence polarization assay
[25] = target: Dual 3',5'-cyclic-AMP and -GMP phosphodiesterase 11A (Homo sapiens, UniProt Q9HCR9); assay: Inhibition of N-terminal GST-tagged full length recombinant human PDE11A expressed in Baculovirus infected Sf9 insect cells using FAM-cAMP as substrate after 1 hr by fluorescence polarization assay
[26] = target: Dual specificity calcium/calmodulin-dependent 3',5'-cyclic nucleotide phosphodiesterase 1A (Homo sapiens) (UniProt P54750); assay: Inhibition of N-terminal GST-tagged full length recombinant human PDE1A expressed in Baculovirus infected Sf9 insect cells at 8 uM using FAM-cAMP as substrate after 1 hr by fluorescence polarization assay relative to control
[27] = target: cGMP-dependent 3',5'-cyclic phosphodiesterase (Homo sapiens) (UniProt O00408); assay: Inhibition of N-terminal FLAG-tagged human PDE2A1 (2 to 941 residues) expressed in Baculovirus infected Sf9 insect cells at 8 uM using FAM-cAMP as substrate after 1 hr by fluorescence polarization assay relative to control
[28] = target: cGMP-dependent 3',5'-cyclic phosphodiesterase (Homo sapiens) (UniProt O00408); assay: Inhibition of N-terminal FLAG-tagged human PDE2A1 (2 to 941 residues) expressed in Baculovirus infected Sf9 insect cells at 250 uM using FAM-cAMP as substrate after 1 hr by fluorescence polarization assay relative to control
[29] = target: cGMP-inhibited 3',5'-cyclic phosphodiesterase 3B (Homo sapiens) (UniProt Q13370); assay: Inhibition of N-terminal GST-tagged recombinant human PDE3B (592 end residues) expressed in Baculovirus infected Sf9 insect cells at 8 uM using FAM-cAMP as substrate after 1 hr by fluorescence polarization assay relative to control
[30] = target: 3',5'-cyclic-AMP phosphodiesterase 4A (Homo sapiens) (UniProt P27815); assay: Inhibition of N-terminal GST-tagged full length recombinant human PDE4A1A expressed in Baculovirus infected Sf9 insect cells at 1.5 uM using FAM-cAMP as substrate after 1 hr by fluorescence polarization assay relative to control
[31] = as §2; assay type: ADME, organism-based; set-up: dose 15 mg/kg, route oral, time infinity; conditions: Wistar, in vivo; procedure, shortened: as §1
[32] = Clearance in Wistar rat at 15 mg/kg, po; assay type: ADME, organism-based; conditions: in vivo
[33] = target: Dual specificity calcium/calmodulin-dependent 3',5'-cyclic nucleotide phosphodiesterase 1A (Homo sapiens) (UniProt P54750); assay: Inhibition of N-terminal GST-tagged full length recombinant human PDE1A expressed in Baculovirus infected Sf9 insect cells at 6 uM using FAM-cAMP as substrate after 1 hr by fluorescence polarization assay relative to control
[34] = target: cGMP-dependent 3',5'-cyclic phosphodiesterase (Homo sapiens) (UniProt O00408); assay: Inhibition of N-terminal FLAG-tagged human PDE2A1 (2 to 941 residues) expressed in Baculovirus infected Sf9 insect cells at 6 uM using FAM-cAMP as substrate after 1 hr by fluorescence polarization assay relative to control
[35] = target: cGMP-inhibited 3',5'-cyclic phosphodiesterase 3B (Homo sapiens) (UniProt Q13370); assay: Inhibition of N-terminal GST-tagged recombinant human PDE3B (592 end residues) expressed in Baculovirus infected Sf9 insect cells at 6 uM using FAM-cAMP as substrate after 1 hr by fluorescence polarization assay relative to control
[36] = target: 3',5'-cyclic-AMP phosphodiesterase 4A (Homo sapiens) (UniProt P27815); assay: Inhibition of N-terminal GST-tagged full length recombinant human PDE4A1A expressed in Baculovirus infected Sf9 insect cells at 1 uM using FAM-cAMP as substrate after 1 hr by fluorescence polarization assay relative to control

Chain of cGMP-dependent 3',5'-cyclic phosphodiesterase (Homo sapiens) (O00408 whole entry, the tested form may be a part): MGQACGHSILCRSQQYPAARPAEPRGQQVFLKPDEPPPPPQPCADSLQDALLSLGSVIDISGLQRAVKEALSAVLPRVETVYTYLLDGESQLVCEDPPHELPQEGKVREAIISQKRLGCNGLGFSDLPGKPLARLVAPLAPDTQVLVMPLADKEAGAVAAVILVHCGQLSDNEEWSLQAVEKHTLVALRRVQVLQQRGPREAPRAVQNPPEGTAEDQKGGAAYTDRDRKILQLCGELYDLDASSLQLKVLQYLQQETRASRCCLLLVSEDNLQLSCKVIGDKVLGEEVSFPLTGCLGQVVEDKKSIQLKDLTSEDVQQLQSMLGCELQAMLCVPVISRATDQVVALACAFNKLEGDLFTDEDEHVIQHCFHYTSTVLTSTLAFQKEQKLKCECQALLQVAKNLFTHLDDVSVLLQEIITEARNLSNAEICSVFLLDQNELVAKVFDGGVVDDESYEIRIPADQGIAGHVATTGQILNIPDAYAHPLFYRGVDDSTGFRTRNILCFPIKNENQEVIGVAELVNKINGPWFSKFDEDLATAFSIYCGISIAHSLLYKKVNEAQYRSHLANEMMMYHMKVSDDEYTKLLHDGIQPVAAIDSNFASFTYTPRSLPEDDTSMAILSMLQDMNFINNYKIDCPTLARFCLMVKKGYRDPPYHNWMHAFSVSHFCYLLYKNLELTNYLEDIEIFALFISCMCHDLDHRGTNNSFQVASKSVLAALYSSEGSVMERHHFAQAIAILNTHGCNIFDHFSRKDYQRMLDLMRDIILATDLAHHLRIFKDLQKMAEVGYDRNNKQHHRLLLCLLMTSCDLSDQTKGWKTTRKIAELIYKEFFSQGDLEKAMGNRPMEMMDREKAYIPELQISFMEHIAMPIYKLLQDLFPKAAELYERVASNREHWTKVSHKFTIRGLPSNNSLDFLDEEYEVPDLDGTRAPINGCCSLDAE
Chain of Cone cGMP-specific 3',5'-cyclic phosphodiesterase subunit alpha' (P51160 whole entry): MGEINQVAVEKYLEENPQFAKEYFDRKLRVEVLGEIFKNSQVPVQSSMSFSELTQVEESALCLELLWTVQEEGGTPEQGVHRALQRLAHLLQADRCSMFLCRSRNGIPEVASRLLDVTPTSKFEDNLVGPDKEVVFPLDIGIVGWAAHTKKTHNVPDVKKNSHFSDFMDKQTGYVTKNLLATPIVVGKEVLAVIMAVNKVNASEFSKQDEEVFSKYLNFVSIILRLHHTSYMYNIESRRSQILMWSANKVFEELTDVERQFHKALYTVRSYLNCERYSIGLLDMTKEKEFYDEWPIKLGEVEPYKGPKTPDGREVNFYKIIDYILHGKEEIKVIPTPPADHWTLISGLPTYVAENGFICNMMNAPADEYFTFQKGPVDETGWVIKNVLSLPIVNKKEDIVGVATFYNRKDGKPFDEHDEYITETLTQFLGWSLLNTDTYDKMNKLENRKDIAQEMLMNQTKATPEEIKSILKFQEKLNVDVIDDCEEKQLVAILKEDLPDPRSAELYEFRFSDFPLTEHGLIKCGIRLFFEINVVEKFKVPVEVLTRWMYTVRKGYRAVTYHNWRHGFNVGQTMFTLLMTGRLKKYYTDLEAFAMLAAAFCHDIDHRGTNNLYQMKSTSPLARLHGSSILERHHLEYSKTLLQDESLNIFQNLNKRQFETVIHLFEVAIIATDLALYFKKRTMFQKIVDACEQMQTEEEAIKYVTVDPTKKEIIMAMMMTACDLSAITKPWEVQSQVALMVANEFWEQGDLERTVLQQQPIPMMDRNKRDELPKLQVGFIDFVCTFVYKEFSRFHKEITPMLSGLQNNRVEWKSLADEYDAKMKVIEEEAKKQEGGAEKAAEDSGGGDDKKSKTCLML
Chain of 3',5'-cyclic-AMP phosphodiesterase 4A (Homo sapiens) (P27815 whole entry): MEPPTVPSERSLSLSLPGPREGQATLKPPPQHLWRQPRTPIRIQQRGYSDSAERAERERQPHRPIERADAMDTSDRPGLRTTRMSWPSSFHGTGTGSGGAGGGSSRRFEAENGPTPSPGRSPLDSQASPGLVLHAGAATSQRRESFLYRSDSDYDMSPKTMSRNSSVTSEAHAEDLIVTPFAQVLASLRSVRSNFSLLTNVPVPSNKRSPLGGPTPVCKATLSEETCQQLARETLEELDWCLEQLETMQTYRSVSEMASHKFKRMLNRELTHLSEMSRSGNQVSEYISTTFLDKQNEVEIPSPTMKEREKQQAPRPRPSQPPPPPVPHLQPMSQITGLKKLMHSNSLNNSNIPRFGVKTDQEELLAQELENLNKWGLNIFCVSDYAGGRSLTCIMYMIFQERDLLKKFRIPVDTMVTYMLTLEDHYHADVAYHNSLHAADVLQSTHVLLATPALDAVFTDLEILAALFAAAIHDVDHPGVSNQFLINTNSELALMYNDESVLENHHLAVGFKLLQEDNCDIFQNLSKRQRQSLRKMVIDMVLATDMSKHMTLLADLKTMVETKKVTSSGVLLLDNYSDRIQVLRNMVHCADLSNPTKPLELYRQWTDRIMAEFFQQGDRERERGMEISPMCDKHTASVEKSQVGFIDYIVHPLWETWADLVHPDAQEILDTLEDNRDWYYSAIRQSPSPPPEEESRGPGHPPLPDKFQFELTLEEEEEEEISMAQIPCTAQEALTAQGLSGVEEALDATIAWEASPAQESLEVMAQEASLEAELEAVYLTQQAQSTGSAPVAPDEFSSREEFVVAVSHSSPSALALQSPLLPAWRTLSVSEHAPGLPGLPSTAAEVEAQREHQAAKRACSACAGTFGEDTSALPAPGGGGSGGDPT
Chain of cGMP-inhibited 3',5'-cyclic phosphodiesterase 3B (Homo sapiens) (Q13370 whole entry, looked up): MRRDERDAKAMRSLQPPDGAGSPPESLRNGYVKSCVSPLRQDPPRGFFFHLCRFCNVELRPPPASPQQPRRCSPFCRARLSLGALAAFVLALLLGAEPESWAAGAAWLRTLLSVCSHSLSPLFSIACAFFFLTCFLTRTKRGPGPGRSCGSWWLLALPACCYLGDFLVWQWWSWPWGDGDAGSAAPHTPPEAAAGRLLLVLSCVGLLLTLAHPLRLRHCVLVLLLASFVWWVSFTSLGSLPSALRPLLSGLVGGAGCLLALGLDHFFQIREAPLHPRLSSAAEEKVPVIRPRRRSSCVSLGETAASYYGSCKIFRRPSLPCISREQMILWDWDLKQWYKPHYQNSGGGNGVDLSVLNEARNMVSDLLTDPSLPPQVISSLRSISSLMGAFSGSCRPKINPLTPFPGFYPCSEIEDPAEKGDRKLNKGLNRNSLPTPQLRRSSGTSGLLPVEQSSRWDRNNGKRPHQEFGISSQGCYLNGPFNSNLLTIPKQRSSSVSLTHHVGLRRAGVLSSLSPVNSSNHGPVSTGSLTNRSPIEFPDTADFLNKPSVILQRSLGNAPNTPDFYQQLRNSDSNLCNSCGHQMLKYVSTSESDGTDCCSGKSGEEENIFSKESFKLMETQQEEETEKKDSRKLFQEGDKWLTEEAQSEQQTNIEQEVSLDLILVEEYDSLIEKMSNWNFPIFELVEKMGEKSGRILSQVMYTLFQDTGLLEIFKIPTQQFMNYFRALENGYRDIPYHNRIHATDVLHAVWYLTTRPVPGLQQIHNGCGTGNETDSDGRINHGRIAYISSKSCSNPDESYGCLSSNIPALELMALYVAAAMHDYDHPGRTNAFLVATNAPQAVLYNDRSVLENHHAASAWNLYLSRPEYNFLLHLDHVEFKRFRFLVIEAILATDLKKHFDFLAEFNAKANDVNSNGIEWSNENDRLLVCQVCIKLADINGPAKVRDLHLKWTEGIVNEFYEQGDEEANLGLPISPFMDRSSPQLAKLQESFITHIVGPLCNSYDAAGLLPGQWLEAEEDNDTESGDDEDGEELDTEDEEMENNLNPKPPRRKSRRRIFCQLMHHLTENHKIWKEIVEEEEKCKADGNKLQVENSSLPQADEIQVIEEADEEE
Chain of Dual specificity calcium/calmodulin-dependent 3',5'-cyclic nucleotide phosphodiesterase 1A (Homo sapiens) (P54750 whole entry, the tested form may be a part): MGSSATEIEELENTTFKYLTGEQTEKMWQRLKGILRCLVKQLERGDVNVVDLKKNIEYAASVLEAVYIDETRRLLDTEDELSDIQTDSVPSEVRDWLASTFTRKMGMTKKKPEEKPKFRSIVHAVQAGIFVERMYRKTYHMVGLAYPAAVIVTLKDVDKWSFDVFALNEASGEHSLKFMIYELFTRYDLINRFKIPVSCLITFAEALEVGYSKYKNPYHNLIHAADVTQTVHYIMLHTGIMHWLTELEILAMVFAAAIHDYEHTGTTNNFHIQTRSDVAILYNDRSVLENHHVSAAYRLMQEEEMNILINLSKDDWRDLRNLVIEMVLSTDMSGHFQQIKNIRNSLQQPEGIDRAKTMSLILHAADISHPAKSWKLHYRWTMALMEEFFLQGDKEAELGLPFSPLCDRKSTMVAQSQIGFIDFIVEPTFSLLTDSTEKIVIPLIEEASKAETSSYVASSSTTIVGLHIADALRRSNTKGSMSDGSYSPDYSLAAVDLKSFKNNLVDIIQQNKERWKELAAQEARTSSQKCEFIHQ

| SMILES | IC50 [1] [nM] | Ratio IC50 (Homo sapiens [2]) | Ratio IC50 (Homo sapiens [3]) | Ratio IC50 (Homo sapiens [4]) | Ratio IC50 (Homo sapiens [5]) | Ratio IC50 (Homo sapiens [6]) | Ratio IC50 (Homo sapiens [7]) | half-life [8] [h] | half-life [9] [h] | Cmax [10] [ng/mL] | Cmax [11] [ng/mL] | Tmax [12] [min] | Tmax [13] [h] | AUC(0-t) at 24 h [14] [ng·h/mL] | AUC(0-t) at 24 h [15] [ng·h/mL] | AUC(0-inf) [16] [ng·h/mL] | MRT [18] [h] | MRT [19] [h] | clearance [20] [mL/min/kg] | Vd [21] [L/kg] | further results |
| --- | --- | --- | --- | --- | --- | --- | --- | --- | --- | --- | --- | --- | --- | --- | --- | --- | --- | --- | --- | --- | --- |
| CCc1ccc([C@@H]2c3[nH]c4ccccc4c(=O)c3CN2c2ncc(-c3ccccn3)cn2)s1 | 0.52 | > 10000 | > 10000 | > 10000 | > 2500 | 2.5 | 5.2 | 1.9 | 4.3 | 308 | 27.5 | 6 | 2.8 | 121 | 225 | 125 | 2.9 | 6.7 | 287 | 72.7 | AUC (Rattus norvegicus [17]): 231.9 ng·h/mL; Vdss (Rattus norvegicus [22]): 181.3 L/kg; bioavailability [23]: 24.7%; Activity (Thoracic aorta): >90%; ED50 (Oryctolagus cuniculus): 0.0217 mg/kg; IC50 [24]: 1.2 nM; IC50 [25]: 2.7 nM; inhibition [26]: 9.5%; inhibition [27]: 39%; inhibition [28]: 81%; inhibition [29]: 7%; inhibition [30]: 10% |
| CCc1ccc([C@@H]2c3[nH]c4ccccc4c(=O)c3CN2c2ncc(-c3ccccn3)cn2)o1 | 0.39 | > 10000 | > 10000 | > 10000 | > 2500 | 3.9 | 13.1 | 2.9 | 7.8 | 89.2 | 46.9 | 6 | 1.3 | 67.9 | 312 | 69.3 | 3.1 | 9.4 | 533 | 124 | AUC(0-inf) [31]: 344 ng·h/mL; CL/F [32]: 550 mL/min/kg; Vdss (Rattus norvegicus [22]): 420.9 L/kg; bioavailability [23]: 66.3%; Activity (Thoracic aorta): >90%; ED50 (Oryctolagus cuniculus): 0.0242 mg/kg; IC50 [24]: 1.5 nM; IC50 [25]: 5.1 nM; inhibition [33]: 6%; inhibition [34]: 49%; inhibition [35]: 9.5%; inhibition [36]: 18% |
